Results: the RNAGym collection of RNA variant scans (doi:10.1038/s41586-018-0170-7)

B1: tRNA (parent)
chain: GUUCCGUUGGCGUAAUGGUAACGCGUCUCCCUCCUAAGGAGAAGACUGCGGGUUCGAGUCCCGUACGGAACG

Variants of: B1
Experiment: yeast fitness, log relative to wild type (ln ratio); higher = fitter; tRNA-Arg(CCU), competitive growth, 37 C, 1 M NaCl
Summary of the method: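 Fitness is the natural log of each genotype's generations divided by the wild type's. Generations were derived as OD-scaled log2 output/input frequency from 125 bp paired-end Illumina counts, weighting replicates by inverse variance. Pools of the tRNA-Arg(CCU) variant library, on a HIS3 centromeric plasmid in BY4742 lacking the chromosomal gene, grew ~6.5 generations (~26.5 h) in SC-HIS 1M NaCl at 37 °C after 4 generations in SC-HIS at 30 °C.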

Variant	yeast fitness (ln)
GCUCCGUUGGCGUAAUGGUAACGCGUUUCCCUCCUAAGGAGACGAUUGCGGGUUCGAGUCCCGUAAGGGGUG [U2C C27U A43C C46U C66A A69G A70G C71U]	-0.15
GCUCCGUUGGCGUAAUGGUAACGCGUUUCCCUCCUAAGGAGAAGAUUGCGGGUUCGAGUCCCGUACGGGAUG [U2C C27U C46U A69G C71U]	-0.104
GCUCCGUUGGCGUAAUGGUAACGCGUUUCCCUCCUAAGGAGACGAUUGCGGGUUCGAGUCCCGUAUGGAUUG [U2C C27U A43C C46U C66U A70U C71U]	-0.324
GCUCCGUUGGCGUAAUGGUAACGCGUUUCCCUCCUAAGGAGACGACUGCGGGUUCGAGUCCCGUAUGGGGUG [U2C C27U A43C C66U A69G A70G C71U]	-0.288
GCUCCGUUGGCGUAAUGGUAACGCGUUUCCCUCCUAAGGAGACGAUUGCGGGUUCGAGUCCCGUAUGGGAUG [U2C C27U A43C C46U C66U A69G C71U]	-0.281
GCUCCGUUGGCGUAAUGGUAACGCGUUUCCCUCCUAAGGAGAAGACUGCGGGUUCGAGUCCCGUACGGAGUG [U2C C27U A70G C71U]	-0.0321
GCUCCGUUGGCGUAAUGGUAACGCGUUUCCCUCCUAAGGAGAAGAUUGCGGGUUCGAGUCCCGUACGGAACG [U2C C27U C46U]	-0.0168
GCUCCGUUGGCGUAAUGGUAACGCGUUUCCCUCCUAAGGAGAAGACUGCGGGUUCGAGUCCCGUACGGGAUG [U2C C27U A69G C71U]	-0.102
GCUCCGUUGGCGUAAUGGUAACGCGUUUCCCUCCUAAGGAGACGAUUGCGGGUUCGAGUCCCGUAAGGAGCG [U2C C27U A43C C46U C66A A70G]	-0.0421
GCUCCGUUGGCGUAAUGGUAACGCGUUUCCCUCCUAAGGAGACGAUUGCGGGUUCGAGUCCCGUAAGGAUCG [U2C C27U A43C C46U C66A A70U]	-0.0988
GCUCCGUUGGCGUAAUGGUAACGCGUUUCCCUCCUAAGGAGAAGAUUGCGGGUUCGAGUCCCGUAUGGGGUG [U2C C27U C46U C66U A69G A70G C71U]	-0.281
GCUCCGUUGGCGUAAUGGUAACGCGUUUCCCUCCUAAGGAGAAGACUGCGGGUUCGAGUCCCGUACGGAGCG [U2C C27U A70G]	-0.0415
GCUCCGUUGGCGUAAUGGUAACGCGUUUCCCUCCUAAGGAGAAGACUGCGGGUUCGAGUCCCGUACGGAUCG [U2C C27U A70U]	-0.0757
GCUCCGUUGGCGUAAUGGUAACGCGUUUCCCUCCUAAGGAGAAGAUUGCGGGUUCGAGUCCCGUAAGGAUUG [U2C C27U C46U C66A A70U C71U]	-0.134
GCUCCGUUGGCGUAAUGGUAACGCGUUUCCCUCCUAAGGAGAAGAUUGCGGGUUCGAGUCCCGUACGGGUUG [U2C C27U C46U A69G A70U C71U]	-0.216
GCUCCGUUGGCGUAAUGGUAACGCGUUUCCCUCCUAAGGAGAAGAUUGCGGGUUCGAGUCCCGUAAGGAACG [U2C C27U C46U C66A]	-0.143
GCUCCGUUGGCGUAAUGGUAACGCGUUUCCCUCCUAAGGAGAAGAUUGCGGGUUCGAGUCCCGUAUGGAACG [U2C C27U C46U C66U]	-0.0297
GCUCCGUUGGCGUAAUGGUAACGCGUUUCCCUCCUAAGGAGAAGAUUGCGGGUUCGAGUCCCGUACGGAGUG [U2C C27U C46U A70G C71U]	-0.0224
GCUCCGUUGGCGUAAUGGUAACGCGUUUCCCUCCUAAGGAGACGAUUGCGGGUUCGAGUCCCGUAAGGGAUG [U2C C27U A43C C46U C66A A69G C71U]	-0.41

Variant	yeast fitness (ln)
GCUCCGUUGGCGUAAUGGUAACGCGUUUCCCUCCUAAGGAGACGAUUGCGGGUUCGAGUCCCGUAUGGGGUG [U2C C27U A43C C46U C66U A69G A70G C71U]	-0.216
GCUCCGUUGGCGUAAUGGUAACGCGUUUCCCUCCUAAGGAGACGACUGCGGGUUCGAGUCCCGUAUGGGUUG [U2C C27U A43C C66U A69G A70U C71U]	-0.476
GCUCCGUUGGCGUAAUGGUAACGCGUUUCCCUCCUAAGGAGAAGAUUGCGGGUUCGAGUCCCGUACGGGGCG [U2C C27U C46U A69G A70G]	-0.0283
GCUCCGUUGGCGUAAUGGUAACGCGUUUCCCUCCUAAGGAGAAGAUUGCGGGUUCGAGUCCCGUACGGGUCG [U2C C27U C46U A69G A70U]	-0.198
GCUCCGUUGGCGUAAUGGUAACGCGUUUCCCUCCUAAGGAGACGACUGCGGGUUCGAGUCCCGUACGGAAUG [U2C C27U A43C C71U]	-0.0796
GCUCCGUUGGCGUAAUGGUAACGCGUUUCCCUCCUAAGGAGAAGAUUGCGGGUUCGAGUCCCGUAAGGGGUG [U2C C27U C46U C66A A69G A70G C71U]	-0.106
GCUCCGUUGGCGUAAUGGUAACGCGUUUCCCUCCUAAGGAGAAGAUUGCGGGUUCGAGUCCCGUACGGAUCG [U2C C27U C46U A70U]	-0.0474
GCUCCGUUGGCGUAAUGGUAACGCGUUUCCCUCCUAAGGAGAAGAUUGCGGGUUCGAGUCCCGUACGGAGCG [U2C C27U C46U A70G]	-0.0268
GCUCCGUUGGCGUAAUGGUAACGCGUUUCCCUCCUAAGGAGACGACUGCGGGUUCGAGUCCCGUAUGGAUCG [U2C C27U A43C C66U A70U]	-0.135
GCUCCGUUGGCGUAAUGGUAACGCGUUUCCCUCCUAAGGAGACGACUGCGGGUUCGAGUCCCGUAUGGAGCG [U2C C27U A43C C66U A70G]	-0.232
GCUCCGUUGGCGUAAUGGUAACGCGUUUCCCUCCUAAGGAGACGAUUGCGGGUUCGAGUCCCGUAAGGAUUG [U2C C27U A43C C46U C66A A70U C71U]	-0.269
GCUCCGUUGGCGUAAUGGUAACGCGUUUCCCUCCUAAGGAGACGACUGCGGGUUCGAGUCCCGUAUGGGAUG [U2C C27U A43C C66U A69G C71U]	-0.388
GCUCCGUUGGCGUAAUGGUAACGCGUUUCCCUCCUAAGGAGACGAUUGCGGGUUCGAGUCCCGUAUGGAACG [U2C C27U A43C C46U C66U]	-0.0652
GCUCCGUUGGCGUAAUGGUAACGCGUUUCCCUCCUAAGGAGAAGAUUGCGGGUUCGAGUCCCGUAUGGGGCG [U2C C27U C46U C66U A69G A70G]	-0.0845
GCUCCGUUGGCGUAAUGGUAACGCGUUUCCCUCCUAAGGAGAAGAUUGCGGGUUCGAGUCCCGUAUGGGUCG [U2C C27U C46U C66U A69G A70U]	-0.137
GCUCCGUUGGCGUAAUGGUAACGCGUUUCCCUCCUAAGGAGACGAUUGCGGGUUCGAGUCCCGUAUGGAUCG [U2C C27U A43C C46U C66U A70U]	-0.115
GCUCCGUUGGCGUAAUGGUAACGCGUUUCCCUCCUAAGGAGACGAUUGCGGGUUCGAGUCCCGUAUGGAGCG [U2C C27U A43C C46U C66U A70G]	-0.0949
GCUCCGUUGGCGUAAUGGUAACGCGUUUCCCUCCUAAGGAGACGAUUGCGGGUUCGAGUCCCGUAUGGAGUG [U2C C27U A43C C46U C66U A70G C71U]	-0.406
